The results in this text go back to ChEMBL document CHEMBL1131239, “Orally active benzamide antipsychotic agents with affinity for dopamine D2, serotonin 5-HT1A, and adrenergic alpha1 receptors” (J Med Chem, 1998).

Assay [1] concerns the target T1, Adrenergic receptor alpha-1 (Rattus norvegicus, UniProt P15823+P23944+P43140).
T1 sequence (P15823 whole entry): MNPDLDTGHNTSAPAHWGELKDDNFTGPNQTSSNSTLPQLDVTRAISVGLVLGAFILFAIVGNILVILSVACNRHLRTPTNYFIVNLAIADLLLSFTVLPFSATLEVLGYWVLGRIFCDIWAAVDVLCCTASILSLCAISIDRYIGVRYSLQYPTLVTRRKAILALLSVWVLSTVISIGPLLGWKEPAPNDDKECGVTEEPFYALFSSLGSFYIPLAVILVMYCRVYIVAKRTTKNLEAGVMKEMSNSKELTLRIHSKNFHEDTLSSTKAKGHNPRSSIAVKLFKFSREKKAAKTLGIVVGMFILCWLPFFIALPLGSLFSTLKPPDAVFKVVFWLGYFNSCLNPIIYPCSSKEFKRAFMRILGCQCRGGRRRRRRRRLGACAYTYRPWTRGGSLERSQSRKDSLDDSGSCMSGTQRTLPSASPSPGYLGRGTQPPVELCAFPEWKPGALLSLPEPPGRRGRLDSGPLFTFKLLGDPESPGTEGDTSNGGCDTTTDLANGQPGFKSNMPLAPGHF
T1 sequence (P23944 whole entry): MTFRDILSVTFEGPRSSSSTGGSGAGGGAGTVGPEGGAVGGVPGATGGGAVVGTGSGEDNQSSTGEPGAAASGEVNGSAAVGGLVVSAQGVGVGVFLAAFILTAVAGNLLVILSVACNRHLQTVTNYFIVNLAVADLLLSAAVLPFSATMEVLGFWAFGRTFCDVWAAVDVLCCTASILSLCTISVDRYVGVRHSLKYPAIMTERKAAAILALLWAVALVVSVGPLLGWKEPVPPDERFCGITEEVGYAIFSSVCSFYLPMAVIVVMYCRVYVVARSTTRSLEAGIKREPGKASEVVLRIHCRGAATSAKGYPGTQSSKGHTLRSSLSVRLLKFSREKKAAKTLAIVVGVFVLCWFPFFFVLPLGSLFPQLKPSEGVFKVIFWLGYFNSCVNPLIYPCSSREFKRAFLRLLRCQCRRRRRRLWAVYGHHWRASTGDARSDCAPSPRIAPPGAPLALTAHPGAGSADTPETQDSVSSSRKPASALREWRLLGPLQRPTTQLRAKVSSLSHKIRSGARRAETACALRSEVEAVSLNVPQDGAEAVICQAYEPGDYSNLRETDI
T1 sequence (P43140 whole entry): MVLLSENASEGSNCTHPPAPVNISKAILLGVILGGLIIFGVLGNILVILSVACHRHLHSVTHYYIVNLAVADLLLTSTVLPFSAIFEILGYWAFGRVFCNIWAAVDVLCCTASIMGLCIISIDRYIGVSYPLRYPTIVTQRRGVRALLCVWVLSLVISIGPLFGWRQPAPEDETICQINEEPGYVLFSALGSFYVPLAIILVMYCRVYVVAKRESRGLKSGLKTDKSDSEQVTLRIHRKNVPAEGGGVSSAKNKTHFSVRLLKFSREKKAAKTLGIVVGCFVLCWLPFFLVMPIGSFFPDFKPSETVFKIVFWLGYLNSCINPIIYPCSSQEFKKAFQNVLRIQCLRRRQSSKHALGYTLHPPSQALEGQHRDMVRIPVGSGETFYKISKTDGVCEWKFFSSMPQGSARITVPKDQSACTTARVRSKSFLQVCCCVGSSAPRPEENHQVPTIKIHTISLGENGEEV
Put plainly: Binding affinity against Alpha-1 adrenergic receptor from rat cerebral cortex. Type of assay: tissue-based.

Assay [2] deals with Rattus norvegicus. Put plainly: compound was tested for antipsychotic activity by conditioned avoidance response(CAR) assay in rats with a pretreatment period of 30 min upon intra peritoneal administration at a concentration of 5 mg/kg. It is filed as functional. An outline of the steps:
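Rat conditioned avoidance test modified from Martin et al. Trained rats (N = 4) were run in 1-h sessions on two consecutive days. Fed animals had food and water until placed in the test chambers. Dosing was ip with 30 min pretreatment, and activity was expressed as percent inhibition at the stated dose.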

Assay [3] relates to Rattus norvegicus. Description: compound was tested for antipsychotic activity by conditioned avoidance response(CAR) assay in rats with a pretreatment period of 30 min upon intra peritoneal administration at a concentration of 15 mg/kg. It is filed as functional. An outline of the steps: (§1)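 Trained rats (N = 4) were run in 1-h sessions on two consecutive days, with the experimenter blind to drug and dose. Fed rats had food and water until placed in the test chambers. Fasted rats had no food overnight before the experiment.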

In assay [4] the target is T2, 5-hydroxytryptamine receptor 1A (Rattus norvegicus, UniProt P19327).
T2 sequence (P19327 whole entry): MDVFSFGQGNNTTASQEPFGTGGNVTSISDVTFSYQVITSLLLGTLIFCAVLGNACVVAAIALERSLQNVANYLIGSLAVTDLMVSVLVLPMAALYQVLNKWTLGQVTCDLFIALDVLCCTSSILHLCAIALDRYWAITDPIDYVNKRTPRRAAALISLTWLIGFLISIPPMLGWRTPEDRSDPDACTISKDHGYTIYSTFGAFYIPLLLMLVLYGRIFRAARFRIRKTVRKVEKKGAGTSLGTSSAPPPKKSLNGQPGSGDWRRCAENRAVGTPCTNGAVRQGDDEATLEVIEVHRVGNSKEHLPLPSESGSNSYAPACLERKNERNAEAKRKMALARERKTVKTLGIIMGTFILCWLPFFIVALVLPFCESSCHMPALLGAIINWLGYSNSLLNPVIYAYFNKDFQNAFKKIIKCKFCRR
Description: Compound was evaluated for its binding affinity against 5-hydroxytryptamine 1A receptor from rat cerebral cortex. Type of assay: tissue-based.

Assay [5] concerns Rattus norvegicus. Description: Percent catalepsy in male Spargue-Dawley rat at pretreatment time 60 mins and when administered ip at dose 50 mg/kg. It is filed as functional. As to conditions: route intraperitoneal. In short, it runs like this:
(§2)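 Catalepsy in rats, groups of five per drug treatment, scored blind to drug and dose. Each session included a saline or vehicle negative control and a haloperidol 2 mg/kg positive control. Deaths during the experiment were recorded in the catalepsy column as number dead out of five.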

The subject of assay [6] is Rattus norvegicus. Put plainly: compound was tested for antipsychotic activity by conditioned avoidance response(CAR) assay in rats with a pretreatment period of 30 min upon peroral administration at a concentration of 20 mg/kg. It is filed as functional. Particulars: route oral. In short, it runs like this: as §1
Assay [7] has as its system Rattus norvegicus. Put plainly: compound was tested for antipsychotic activity by conditioned avoidance response(CAR) assay in rats with a pretreatment period of 30 min upon intra peritoneal administration at a concentration of 1 mg/kg. It is filed as functional. An outline of the steps:
as §1

The test system of assay [8] is Rattus norvegicus. Put plainly: compound was tested for antipsychotic activity by conditioned avoidance response(CAR) assay in rats with a pretreatment period of 30 min upon intra peritoneal administration at a concentration of 5 mg/kg. It is filed as functional. In short, it runs like this: as §1
Assay [9] concerns Rattus norvegicus. Description: compound was tested for antipsychotic activity by conditioned avoidance response(CAR) assay in rats with a pretreatment period of 60 min upon peroral administration at a concentration of 20 mg/kg. Particulars: route oral. It is filed as functional.
Assay [10] concerns Rattus norvegicus. Description: Percent catalepsy in male Spargue-Dawley rat at pretreatment time 240 mins and when administered ip at dose 50 mg/kg. It is filed as functional. Particulars: route intraperitoneal. An outline of the steps: as §2
For assay [11], the system named is Rattus norvegicus. Description: compound was tested for antipsychotic activity by conditioned avoidance response(CAR) assay in rats with a pretreatment period of 30 min upon intra peritoneal administration. Type of assay: functional. In short, it runs like this:
as §1

Assay [12] concerns Rattus norvegicus. Description: Percent catalepsy in male Spargue-Dawley rat at pretreatment time 60 mins and administered ip at dose 50 mg/kg. Type of assay: functional. Particulars: route intraperitoneal. In short, it runs like this:
as §2

The target in assay [13] is T2, 5-hydroxytryptamine receptor 1A. Description: Compound was evaluated for its binding affinity with 5-hydroxytryptamine 1A receptor using membranes prepared from rat cerebral cortex. Type of assay: tissue-based. An outline of the steps:
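Membranes from male Wistar rat cerebral cortex: homogenized in HEPES-buffered 0.3 M sucrose, P2 pellet incubated 30 min at 25 °C, resuspended in 3 mM phosphate buffer pH 7.5. Labeled with 3 nM [3H]-8-OH-DPAT for 20 min at 25 °C. Nonspecific binding defined with 1 μM serotonin.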

The target in assay [14] is T1, Adrenergic receptor alpha-1. Description: Compound was evaluated for its binding affinity with Alpha-1 adrenergic receptor using membranes prepared from rat cerebral cortex. Type of assay: tissue-based.

Take `CC(C)Oc1ccccc1N1CCN(Cc2cccc(C(=O)N3CCCCC3=O)c2)CC1`: the Ki in assay [1] was 6.4 nM; in assay [4], 3.9 nM. In addition, the inhibition in vivo at 5 mg/kg in the assay on Rattus norvegicus [2] was -11.2%. In addition, in the assay on Rattus norvegicus [3], the inhibition in vivo at 15 mg/kg was -92.4%.
As for `O=C(c1cccc(CN2CCN(C3COc4ccccc4O3)CC2)c1)N1CCCCC1` (stereo unspecified), the results for the inhibition constant Ki in assay [1] and in assay [4] were 21 nM and 0.34 nM, respectively. The inhibition in vivo at 5 mg/kg in the assay with Rattus norvegicus [2] was -93.8%. In the assay on Rattus norvegicus [5], the Catalepsy turned out to be 29%. Moreover, the inhibition in vivo at 20 mg/kg in the assay with Rattus norvegicus [6] was -68.2%. The inhibition in vivo at 1 mg/kg with Rattus norvegicus [7] was -2.6%.
In turn, `CC(C)Oc1ccccc1N1CCN(Cc2cccc(S(=O)(=O)N3CCCCC3)c2)CC1` gave a Ki in assay [1] of 6.7 nM. The inhibition in vivo at 5 mg/kg in the assay with Rattus norvegicus [8] is -6.7%.
In the case of `CC(C)Oc1ccccc1N1CCN(Cc2cccc(C(=O)N3CCCCCCC3)c2)CC1`, the Ki worked out at 1.9 nM in [1] and 0.13 nM in assay [4]. For the same molecule, the inhibition in vivo at 20 mg/kg in the assay with Rattus norvegicus [9] was -84.7%. Moreover, in the assay with Rattus norvegicus [2], the inhibition in vivo at 5 mg/kg was -90.4%. The Catalepsy in the assay on Rattus norvegicus [5] is on record as 34.4%; with Rattus norvegicus [10], 17.6%. In addition, the inhibition in vivo at 1 mg/kg with Rattus norvegicus [7] was -24.5%.
Regarding `CC(C)Oc1ccccc1N1CCN(C(C)c2cccc(C(=O)N3CCCCC3)c2)CC1` (stereo unspecified), the Ki was 87 nM in [1] and > 1000 nM in [4]. Moreover, the inhibition in vivo at 15 mg/kg with Rattus norvegicus [3] was -7.1%.
On to `CCOc1ccccc1N1CCN(Cc2cccc(C(=O)N3CCCCCC3)c2)CC1`, for which the ED50 in the assay with Rattus norvegicus [11] was 1.26 mg/kg. Besides, the Ki was found to be 8.2 nM in [1] and 0.71 nM in assay [4]. The Catalepsy with Rattus norvegicus [12] amounted to 47.5%.
In the case of `O=C(c1cccc(CN2CCN(c3nsc4ccccc34)CC2)c1)N1CCCCC1`, the Ki in assay [13] is 2.5 nM; in assay [14], 2.7 nM. In addition, the inhibition in vivo at 5 mg/kg with Rattus norvegicus [2] is -89.6%. The Catalepsy with Rattus norvegicus [5] is 74%.
Regarding `O=C(c1cccc(CN2CCN(c3cccc(Cl)c3)CC2)c1)N1CCCCC1`, the Ki was 11.4 nM in assay [1] and 1.2 nM in assay [4]. Also, the inhibition in vivo at 20 mg/kg with Rattus norvegicus [9] is -27.9%. Also, the inhibition in vivo at 5 mg/kg in the assay on Rattus norvegicus [2] was -36.1%. The Catalepsy in the assay with Rattus norvegicus [5] was found to be 21.8%; in the assay on Rattus norvegicus [10] it was 33.9%.

By Ki is commonly meant the equilibrium dissociation constant of an inhibitor or competing ligand from its target. Read a low Ki as tighter binding. By inhibition in vivo is commonly meant the relative decrease from the control value, in per cent. In general, ED50 refers to the dose that gives a 50% effect, or the effect in half of the subjects.
